In ChEMBL document CHEMBL3808334, “Synthesis and in vitro evaluation of novel triazine analogues as anticancer agents and their interaction studies with bovine serum albumin” (Eur J Med Chem, 2016):

What was measured:
Assay type in all cases: functional
NCI-H522 = test: Growth inhibition of human NCI-H522 cells assessed as cell growth at 10 uM incubated for 48 hrs by sulforhodamine B assay; details: NCI-H522, 48 h, read-out: Activity
[1] = Growth inhibition of human PC3 cells assessed as cell growth at 10 uM incubated for 48 hrs by sulforhodamine B assay; details: PC-3, 48 h, read-out: Activity
Malme-3M = test: Growth inhibition of human MALME-3M cells assessed as cell growth at 10^-5 M incubated for 48 hrs by sulforhodamine B assay; details: read-out: Activity
MDA-MB-231 = test: Growth inhibition of human MDA-MB-231 cells incubated for 48 hrs by sulforhodamine B assay; details: MDA-MB-231, 48 h
Outline: (§1)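 Cells were plated at 5,000–40,000 per well according to doubling time and preincubated 24 h at 37 °C in 5% CO2; time-zero plates were then TCA-fixed. Five concentrations (10-fold or ½-log dilutions, DMSO stock) were incubated 48 h. Cells were TCA-fixed, stained with 0.4% SRB and read at 515 nm. GI50 was taken where [(Ti−Tz)/(C−Tz)]×100 = 50.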

[2] = Growth inhibition of human RPMI8226 cells assessed as cell growth at 10^-5 M incubated for 48 hrs by sulforhodamine B assay; details: RPMI-8226, 48 h, read-out: Activity
K562 = test: Growth inhibition of human K562 cells assessed as cell growth at 10^-8 M incubated for 48 hrs by sulforhodamine B assay; details: K562, 48 h, read-out: Activity
[3] = Growth inhibition of human SNB75 cells assessed as cell growth at 10^-8 M incubated for 48 hrs by sulforhodamine B assay; details: SNB-75, 48 h, read-out: Activity
MCF7 = test: Growth inhibition of human MCF7 cells assessed as cell growth at 10^-6 M incubated for 48 hrs by sulforhodamine B assay; details: MCF7, 48 h, read-out: Activity
NCI-H322M = test: Growth inhibition of human NCI-H322M cells assessed as cell growth at 10 uM incubated for 48 hrs by sulforhodamine B assay; details: read-out: Activity
[4] = Growth inhibition of human SNB19 cells assessed as cell growth at 10 uM incubated for 48 hrs by sulforhodamine B assay; details: SNB-19, 48 h, read-out: Activity
ACHN = test: Growth inhibition of human ACHN cells assessed as cell growth at 10^-8 M incubated for 48 hrs by sulforhodamine B assay; details: read-out: Activity
Outline: (§2)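 Five-dose assay: five concentrations from 10-fold or ½-log serial dilutions. Cells are plated at 5,000–40,000 per well according to doubling time, grown 24 h, then exposed 48 h at 37 °C, 5% CO₂. Fixed with cold 50% TCA (final addition) for 60 min at 4 °C and stained with 0.4% SRB in 1% acetic acid. Bound dye is solubilized in 10 mM Tris base and read at 515 nm. GI₅₀ is where [(Ti−Tz)/(C−Tz)]×100 = 50, with a time-zero plate as Tz.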

NCI-H226 = test: Growth inhibition of human NCI-H226 cells assessed as cell growth at 10^-7 M incubated for 48 hrs by sulforhodamine B assay; details: NCI-H226, 48 h, read-out: Activity
A498 = test: Growth inhibition of human A498 cells assessed as cell growth at 10^-8 M incubated for 48 hrs by sulforhodamine B assay; details: A498, 48 h, read-out: Activity; outline: as §2
NCI/ADR-RES = test: Growth inhibition of human NCI/ADR-RES cells assessed as cell growth at 10^-6 M incubated for 48 hrs by sulforhodamine B assay; details: read-out: Activity
[5] = Growth inhibition of human OVCAR3 cells assessed as cell growth at 10^-6 M incubated for 48 hrs by sulforhodamine B assay; details: OVCAR-3, 48 h, read-out: Activity
[6] = Growth inhibition of human HL-60(TB) cells assessed as cell growth at 10^-8 M incubated for 48 hrs by sulforhodamine B assay; details: HL-60, 48 h, read-out: Activity
Outline: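 Cells plated at 5,000–40,000/well according to doubling time and preincubated 24 h at 37 °C, 5% CO₂, with time-zero plates TCA-fixed. Drugs were kept as DMSO concentrates at 400× the top concentration and diluted in medium with 50 µg/ml gentamicin. Five 10-fold or ½-log dilutions were run for 48 h, followed by SRB staining and A515. Percent growth = (Ti−Tz)/(C−Tz)×100, or (Ti−Tz)/Tz×100 when Ti<Tz.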

SK-MEL-5 = test: Growth inhibition of human SK-MEL-5 cells assessed as cell growth at 10 uM incubated for 48 hrs by sulforhodamine B assay; details: SK-MEL-5, 48 h, read-out: Activity
[7] = Growth inhibition of human SF539 cells assessed as cell growth at 10 uM incubated for 48 hrs by sulforhodamine B assay; details: SF-539, 48 h, read-out: Activity
CCRF-CEM = test: Growth inhibition of human CCRF-CEM cells assessed as cell growth at 10^-6 M incubated for 48 hrs by sulforhodamine B assay; details: read-out: Activity
Outline: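 Leukemia line in the five-dose format: five concentrations from 10-fold or ½-log serial dilutions. Plated at 5,000–40,000 cells per well, preincubated 24 h, then compound added for 48 h at 37 °C, 5% CO₂. Sulforhodamine B absorbance read at 515 nm. Growth is computed against time-zero (Tz) and control (C) readings; GI₅₀ is where [(Ti−Tz)/(C−Tz)]×100 = 50.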

[8] = Growth inhibition of human SNB75 cells incubated for 48 hrs by sulforhodamine B assay; details: SNB-75, 48 h; outline: as §1
[9] = Growth inhibition of human RPMI8226 cells assessed as cell growth at 10^-4 M incubated for 48 hrs by sulforhodamine B assay; details: RPMI-8226, 48 h, read-out: Activity
[10] = Growth inhibition of human Caki1 cells assessed as cell growth at 10^-5 M incubated for 48 hrs by sulforhodamine B assay; details: CAKI-1, 48 h, read-out: Activity
Outline: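 Cells seeded at 5,000–40,000/well according to doubling time and preincubated 24 h at 37 °C, 5% CO2. Time-zero plates were TCA-fixed. DMSO concentrate was diluted in medium with 50 µg/ml gentamicin to give five concentrations (10-fold or ½ log steps), then exposed 48 h. Cells were TCA-fixed, stained with 0.4% SRB and read at 515 nm. Percent growth was taken against time-zero and control; GI50, TGI and LC50 derived.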

[11] = Growth inhibition of human MOLT4 cells incubated for 48 hrs by sulforhodamine B assay; details: MOLT-4, 48 h; outline: as §1
[12] = read-out: LC50 (the source's name)
[13] = read-out: pLC50 (the source's name) (converted)

Row | Structure (SMILES) | growth at 10 µM (NCI-H522) [%] | growth at 10 µM [1] [%] | growth at 10 µM (Malme-3M) [%] | GI50 (MDA-MB-231; read-out: GI50) [nM] | TGI (MDA-MB-231; read-out: TGI) [nM] | GI50 (MDA-MB-231; read-out: pGI50 (converted)) [nM] | TGI (MDA-MB-231; read-out: pTGI (converted)) [nM] | growth at 10 µM [2] [%] | growth at 0.01 µM (K562) [%] | growth at 0.01 µM [3] [%] | growth at 1 µM (MCF7) [%] | growth at 10 µM (NCI-H322M) [%] | growth at 10 µM [4] [%] | growth at 0.01 µM (ACHN) [%] | growth at 0.1 µM (NCI-H226) [%] | growth at 0.01 µM (A498) [%] | growth at 1 µM (NCI/ADR-RES) [%] | growth at 1 µM [5] [%] | growth at 0.01 µM [6] [%] | growth at 10 µM (SK-MEL-5) [%] | other results
1 | c1ccc(-c2nc(Nc3ccc(-c4nc5ccccc5[nH]4)cc3)nc(N3CCOCC3)n2)cc1 | -68.2 | -35.5 | -73 | 1290 | 3480 | 1290 | 3470 | -32 | 86 | 79 | 47 | -0.47 | -18.6 | 96 | 120 | 86 | 81 | 81 | 73 | -95.4 | CC50 (MDA-MB-231; [12]): 9400 nM; CC50 (MDA-MB-231; [13]): 9330 nM; growth at 10 µM [7]: -76.8%; growth at 1 µM (CCRF-CEM): 32%; GI50 ([8]; read-out: GI50): 1640 nM; CC50 [8, 12]: 6070 nM; TGI ([8]; read-out: TGI): 3150 nM; GI50 ([8]; read-out: pGI50 (converted)): 1620 nM; CC50 [8, 13]: 6030 nM; TGI ([8]; read-out: pTGI (converted)): 3160 nM; growth at 100 µM [9]: -37%; growth at 10 µM [10]: -100%; GI50 ([11]; read-out: GI50): 1330 nM; CC50 [11, 12]: 9350 nM; TGI ([11]; read-out: TGI): 3530 nM; GI50 ([11]; read-out: pGI50 (converted)): 1320 nM; CC50 [11, 13]: 9330 nM; TGI ([11]; read-out: pTGI (converted)): 3550 nM
2 | Clc1ccc(-c2nc(Nc3ccc(-c4nc5ccccc5[nH]4)cc3)nc(N3CCOCC3)n2)cc1 | -73.9 | -93.5 | -78 | 193 | 422 | 195 | 417 | -51 | 96 | 83 | -39 | -92.8 | -81.2 | 95 | 106 | 94 | 37 | 15 | 97 | -97.6 | growth at 10 µM [7]: -92.7%; growth at 1 µM (CCRF-CEM): -19%; GI50 ([8]; read-out: GI50): 1750 nM; TGI ([8]; read-out: TGI): 3250 nM; GI50 ([8]; read-out: pGI50 (converted)): 1740 nM; TGI ([8]; read-out: pTGI (converted)): 3240 nM; growth at 100 µM [9]: -27%; growth at 10 µM [10]: -99%; GI50 ([11]; read-out: GI50): 217 nM; TGI ([11]; read-out: TGI): 573 nM; GI50 ([11]; read-out: pGI50 (converted)): 219 nM; TGI ([11]; read-out: pTGI (converted)): 575 nM
